Assay results as given in ChEMBL document CHEMBL2346497, “Synthesis of novel cognition enhancers with pyrazolo[5,1-c][1,2,4]benzotriazine core acting at γ-aminobutyric acid type A (GABA(A)) receptor” (Bioorg Med Chem, 2013).
The source made the active and inactive calls. The calls are words filed in the database; no cut-off is given here.

What was measured:
Rattus norvegicus [1] = assay: Procognitive effect in Harlan Wistar rat assessed as exploring time of familiar rat during social investigatory behaviour at 0.3 mg/kg, po administered 30 mins prior to testing measured for 5 mins by social learning test (reference value: 27.6 secs); assay type: functional
Rattus norvegicus [2] = assay: Procognitive effect in Harlan Wistar rat assessed as exploring time of familiar rat during social investigatory behaviour at 1 mg/kg, po administered 30 mins prior to testing measured for 5 mins by social learning test (reference value: 27.6 secs); assay type: functional
[3] = molecular target: T1, GABA-A receptor; alpha-1/beta-2/gamma-2 (Homo sapiens, UniProt P14867+P18507+P47870); assay: Displacement of [3H]Ro15-1788 from recombinant GABA-A alpha1beta2gamma2 receptor benzodiazepine binding site (unknown origin) after 1 hr; assay type: protein-complex assay
T1 sequence (P14867 whole entry): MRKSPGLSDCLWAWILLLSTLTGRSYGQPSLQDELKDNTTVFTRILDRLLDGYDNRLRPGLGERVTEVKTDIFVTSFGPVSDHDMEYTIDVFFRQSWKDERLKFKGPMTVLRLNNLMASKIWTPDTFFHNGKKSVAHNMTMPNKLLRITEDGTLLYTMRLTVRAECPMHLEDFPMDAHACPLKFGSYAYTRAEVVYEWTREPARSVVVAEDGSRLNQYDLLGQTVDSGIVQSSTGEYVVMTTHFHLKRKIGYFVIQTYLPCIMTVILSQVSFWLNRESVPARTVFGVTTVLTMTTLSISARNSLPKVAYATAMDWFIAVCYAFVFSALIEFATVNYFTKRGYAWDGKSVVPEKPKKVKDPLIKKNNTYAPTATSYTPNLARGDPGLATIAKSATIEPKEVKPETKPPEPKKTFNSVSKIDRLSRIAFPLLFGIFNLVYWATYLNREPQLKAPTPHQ
T1 sequence (P47870 whole entry): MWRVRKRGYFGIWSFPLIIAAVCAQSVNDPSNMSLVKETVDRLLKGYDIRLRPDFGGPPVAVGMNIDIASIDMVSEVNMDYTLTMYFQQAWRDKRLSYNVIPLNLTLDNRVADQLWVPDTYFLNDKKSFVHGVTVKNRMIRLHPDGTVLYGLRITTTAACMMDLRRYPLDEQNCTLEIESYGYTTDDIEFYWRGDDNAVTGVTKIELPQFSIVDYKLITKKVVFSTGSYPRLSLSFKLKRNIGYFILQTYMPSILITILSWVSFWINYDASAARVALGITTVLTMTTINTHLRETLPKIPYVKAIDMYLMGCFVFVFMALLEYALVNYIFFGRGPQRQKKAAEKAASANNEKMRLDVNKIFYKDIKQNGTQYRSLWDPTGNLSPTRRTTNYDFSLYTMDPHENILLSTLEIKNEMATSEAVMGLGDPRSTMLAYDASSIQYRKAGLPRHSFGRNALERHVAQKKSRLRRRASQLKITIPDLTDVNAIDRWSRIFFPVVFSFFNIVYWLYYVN
T1 sequence (P18507 whole entry): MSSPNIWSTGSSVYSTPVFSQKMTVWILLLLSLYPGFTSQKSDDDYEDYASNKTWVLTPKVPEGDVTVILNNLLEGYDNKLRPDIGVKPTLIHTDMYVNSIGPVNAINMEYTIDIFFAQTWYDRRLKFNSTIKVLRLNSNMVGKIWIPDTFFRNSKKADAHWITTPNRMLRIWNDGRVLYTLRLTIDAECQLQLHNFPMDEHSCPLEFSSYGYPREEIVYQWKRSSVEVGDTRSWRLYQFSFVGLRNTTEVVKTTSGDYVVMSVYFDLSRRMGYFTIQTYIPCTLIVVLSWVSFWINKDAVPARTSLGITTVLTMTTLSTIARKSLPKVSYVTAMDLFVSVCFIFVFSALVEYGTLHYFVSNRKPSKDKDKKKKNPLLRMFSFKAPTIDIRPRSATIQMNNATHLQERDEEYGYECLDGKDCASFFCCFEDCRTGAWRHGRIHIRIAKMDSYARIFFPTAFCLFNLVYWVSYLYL
Method in brief: (§1)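 Membranes came from clonal mammalian cell lines expressing α1β2γ2, α2β2γ2 or α5β3γ2 receptors, grown in MEM/EBSS with 10% FCS at 37 °C. Membranes were resuspended in 10 mM potassium phosphate, pH 7.4, with 100 mM KCl. Assays used 1–2 nM [3H]Ro15-1788 and test compound from 10^-9 to 10^-5 M, at least six concentrations. Diazepam at 10^-5 M defined nonspecific binding. Incubation ran 1 h at 4 °C. Single-point % inhibition was measured at 10 µM, and Ki by curve fitting; n = 5, in duplicate.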

Mus musculus [4] = assay: Anticonvulsant activity in CD1 albino mouse assessed as protection against pentylenetetrazole-induced convulsions at 1 mg/kg, po administered 30 mins prior to pentylenetetrazole challenge measured over 30 mins (reference value: 7.1%); assay type: functional
Mus musculus [5] = assay: Cognitive enhancing effect in CD1 albino mouse assessed as increase in retention latency at 0.1 to 10 mg/kg, po administered 30 mins prior to testing measured after 24 hrs by passive avoidance test relative to control; assay type: functional, organism-based
Method in brief: (§2)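 Step-through passive avoidance in male CD-1 mice (22–24 g). Test drugs were given po, suspended in 1% carboxymethylcellulose at 10 ml/kg, 30 min before the training session. For the antiamnesic arm, scopolamine 1.5 mg/kg was injected immediately after punishment. Retention latency was compared with CMC-treated controls, n = 10–12 mice per group.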

Rattus norvegicus [6] = assay: Procognitive effect in Harlan Wistar rat assessed as exploring time of familiar rat during social investigatory behaviour at 10 mg/kg, po administered 30 mins prior to testing measured for 5 mins by social learning test (reference value: 27.6 secs); assay type: functional
[7] = Displacement of [3H]Ro15-1788 from GABA-A receptor benzodiazepine binding site in bovine cerebral cortex membranes after 1 hr; assay type: cell membranes, Bos taurus, Membrane
Mus musculus [8] = assay: Neurotoxicity in CD1 albino mouse assessed as decrease in number of falls from rotating rod at 10 mg/kg, po by rota-rod test relative to control; assay type: toxicity, organism-based; parameters: dose 10 mg/kg, route oral; conditions: in vivo, TDE = time-dependent effect
Method in brief: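 Motor coordination was tested on a rota-rod turning at 24 rpm in male CD-1 mice dosed po in 1% CMC. Falls within 30 s were counted at a pretest and at 15, 30, 45 and 60 min after dosing. Each value is the mean of five mice, compared with CMC-treated controls.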

Mus musculus [9] = assay: Anxiolytic activity in CD1 albino mouse assessed as increase in time spent in illuminated side at 1 mg/kg, po administered 30 mins prior to testing measured for 5 mins by light-dark box test; assay type: functional, organism-based; parameters: dose 1 mg/kg
Method in brief: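 Light/dark box: two equal acrylic compartments, one lit by a 60 W lamp, joined by a floor-level opening. Male CD-1 mice were dosed po in 1% CMC 30 min before the test, then placed in the centre of the lit side facing away from the dark side. Over 5 min, transfers and time in the light side were recorded, n = 8 mice per group.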

Mus musculus [10] = assay: Antiamnesic activity in CD1 albino mouse assessed as reversal of scopolamine-induced amnesia at 0.1 mg/kg, po administered 30 mins prior to scopolamine challenge measured after 24 hrs by passive avoidance test; assay type: functional, organism-based; parameters: dose 0.1 mg/kg; method in brief: as §2
[11] = molecular target: GABA A receptor alpha-2/beta-2/gamma-2 (Homo sapiens) (UniProt P47870+P18507+P47869); assay: Displacement of [3H]Ro15-1788 from recombinant GABA-A alpha2beta2gamma2 receptor benzodiazepine binding site (unknown origin) at 10 uM after 1 hr relative to control; assay type: protein-complex assay; method in brief: as §1
[12] = molecular target: T2, Gamma-aminobutyric acid receptor subunit alpha-5 (Homo sapiens, UniProt P18507+P31644+P47870); assay: Displacement of [3H]Ro15-1788 from recombinant GABA-A alpha5beta2gamma2 receptor benzodiazepine binding site (unknown origin) after 1 hr
T2 sequence (P31644 whole entry): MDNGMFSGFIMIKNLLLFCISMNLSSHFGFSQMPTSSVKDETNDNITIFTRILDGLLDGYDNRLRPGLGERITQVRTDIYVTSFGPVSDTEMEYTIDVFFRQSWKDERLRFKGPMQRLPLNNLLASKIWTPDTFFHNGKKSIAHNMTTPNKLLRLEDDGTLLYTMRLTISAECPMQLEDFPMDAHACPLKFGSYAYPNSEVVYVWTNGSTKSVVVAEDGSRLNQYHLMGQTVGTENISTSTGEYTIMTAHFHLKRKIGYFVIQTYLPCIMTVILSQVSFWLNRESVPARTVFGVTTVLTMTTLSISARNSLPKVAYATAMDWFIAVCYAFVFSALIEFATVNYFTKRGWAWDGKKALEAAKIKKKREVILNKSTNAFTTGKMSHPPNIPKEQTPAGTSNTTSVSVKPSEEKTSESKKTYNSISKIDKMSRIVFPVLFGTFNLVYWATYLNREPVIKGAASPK

Rattus norvegicus [13] = assay: Procognitive effect in Harlan Wistar rat assessed as decrease in exploring time of unfamiliar rat during social investigatory behaviour at 0.3 to 10 mg/kg, po administered 30 mins prior to testing measured for 5 mins by social learning test relative to control; assay type: functional, organism-based

Ki [3]: 0.45 nM
Ki [7]: 0.33 nM
inhibition [11]: 37%
Ki [12]: 24.9 nM
Structure (SMILES): [O-][n+]1nc2c(I)cnn2c2cc(NCc3cccnc3)ccc21
Time (Rattus norvegicus [1]): 29.4 s
Time (Rattus norvegicus [2]): 43.7 s
Activity (Mus musculus [4]): 0%
Activity (Mus musculus [5]): Active
Time (Rattus norvegicus [6]): 42.5 s
Activity (Mus musculus [8]): tde
Activity (Mus musculus [9]): inactive
Activity (Mus musculus [10]): Active
Activity (Rattus norvegicus [13]): inactive
